The source made the active and inactive calls. The calls are words filed in the database; no cut-off is given here.
Key:
[1] = target: Protein smoothened (Homo sapiens) (UniProt Q99835); test: Antagonist activity at Smo (unknown origin) transfected in HEK293T cells incubated for 2 hrs by BODIPY-Cyclopamine based competitive binding assay; format: cell-based; settings: filed as antagonist, dose 10-50 nM
Outline: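 […] cells stably transfected with a Smo plasmid, with expression confirmed by Western blot. Cells (2×10^4/well) were grown 24 h in poly-L-lysine-coated wells, then fixed with 4% paraformaldehyde and DAPI-stained. BODIPY-cyclopamine (100 nM) was added together with test compound for 2 h. Green fluorescence was imaged by fluorescence microscopy.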

[2] = test system: BXPC-3; test: Antiproliferative activity against human BXPC-3 cells assessed as inhibition of cell viability incubated for 48 hrs by MTT assay; format: functional, cell-based; settings: BXPC-3, 48 h
Outline: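 Cells in log phase were seeded at 8,000-10,000/well and allowed to adhere overnight at 37 °C, 5% CO2. Compound from DMSO stock, diluted in medium, was applied for 48 h; controls got drug-free medium, blanks held medium only. MTT (5 mg/mL stock) 4 h, formazan dissolved in DMSO, A490 read. Viability was blank-corrected against untreated cells; IC50 came from a fitted curve; three separate experiments.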

[3] = test system: BXPC-3; test: Inhibition of Hh signaling pathway in human BXPC-3 cells assessed as reduction in Gli1 mRNA level incubated for 48 hrs by qRT-PCR analysis; format: cell-based; settings: dose 2.5-10 µM
Outline: (§1)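 Total RNA was extracted by column kit after 48 h treatment and checked spectrophotometrically. Gli1 and Ptch1 transcripts were quantified by real-time RT-qPCR with GAPDH as internal control. Results are fold change relative to the untreated group; three separate experiments.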

[4] = test system: PANC-1; test: Inhibition of Hh signaling pathway in human PANC-1 cells assessed as reduction in Ptch1 mRNA level incubated for 48 hrs by qRT-PCR analysis; format: cell-based; outline: as §1
[5] = test system: PANC-1; test: Inhibition of cell migration in human PANC-1 cells incubated for 24 hrs by wound healing assay; format: functional, cell-based; settings: dose 2.5-10 µM
Outline: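 Monolayers at 80-90% confluence were scratched with a cross and washed three times with PBS. Eight fields were imaged at 0 h. Cells were then incubated with compound in medium containing 2% FBS, and the same fields were re-imaged at 24 h (100×). Closure % = (area 0 h − area 24 h)/area 0 h × 100; n = 3.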

[6] = test system: PANC-1; test: Induction of apoptosis in human PANC-1 cells assessed as viable cells at 2.5 uM incubated for 48 hrs by Annexin V-FITC/PI staining based flow cytometry (reference value: 93.2 %); format: functional; settings: read-out: Activity
[7] = test system: PANC-1; test: Induction of apoptosis in human PANC-1 cells assessed as necrotic cells at 8 uM incubated for 48 hrs by Annexin V-FITC/PI staining based flow cytometry (reference value: 2.24 %); format: functional
[8] = test system: PANC-1; test: Induction of apoptosis in human PANC-1 cells assessed as necrotic cells at 10 uM incubated for 48 hrs by Annexin V-FITC/PI staining based flow cytometry (reference value: 2.24 %); format: functional
[9] = test system: BXPC-3; test: Induction of apoptosis in human BXPC-3 cells assessed as early apoptotic cells at 5 uM incubated for 48 hrs by Annexin V-FITC/PI staining based flow cytometry (reference value: 1.11 %); format: functional
[10] = test system: BXPC-3; test: Induction of apoptosis in human BXPC-3 cells assessed as early apoptotic cells at 8 uM incubated for 48 hrs by Annexin V-FITC/PI staining based flow cytometry (reference value: 1.11 %); format: functional
[11] = test system: BXPC-3; test: Induction of apoptosis in human BXPC-3 cells assessed as late apoptotic cells at 8 uM incubated for 48 hrs by Annexin V-FITC/PI staining based flow cytometry (reference value: 6.72 %); format: functional
[12] = test system: BXPC-3; test: Induction of apoptosis in human BXPC-3 cells assessed as late apoptotic cells at 10 uM incubated for 48 hrs by Annexin V-FITC/PI staining based flow cytometry (reference value: 6.72 %); format: functional
[13] = test system: BXPC-3; test: Induction of apoptosis in human BXPC-3 cells assessed as necrotic cells at 10 uM incubated for 48 hrs by Annexin V-FITC/PI staining based flow cytometry (reference value: 0.71 %); format: functional
[14] = test system: PANC-1; test: Induction of cell cycle arrest in human PANC-1 cells assessed as accumulation at G2 phase at 5 uM incubated for 48 hrs by PI/RNase staining based flow cytometry (reference value: 5.83 %); format: functional
[15] = test system: PANC-1; test: Induction of cell cycle arrest in human PANC-1 cells assessed as accumulation at S phase at 10 uM incubated for 48 hrs by PI/RNase staining based flow cytometry (reference value: 7.58 %); format: functional
[16] = test system: BXPC-3; test: Induction of cell cycle arrest in human BXPC-3 cells assessed as accumulation at G1 phase at 5 uM incubated for 48 hrs by PI/RNase staining based flow cytometry (reference value: 84.2 %); format: functional
[17] = test system: BXPC-3; test: Induction of cell cycle arrest in human BXPC-3 cells assessed as accumulation at G1 phase at 10 uM incubated for 48 hrs by PI/RNase staining based flow cytometry (reference value: 84.2 %); format: functional
[18] = test system: Mus musculus; test: In vivo inhibition of Gli1 in human BxPC-3 cells xenografted in BALB/c nude mouse at 5 to 15 mg/kg, ip qd for 21 days by IHC analysis; settings: dose 5-15 mg/kg, time 21.0 day
[19] = test system: BxPC-3; test: Antitumor activity aginst human BxPC-3 cells xenografted in BALB/c nude mouse assessed as tumor growth inhibition at 5 to 15 mg/kg, ip qd for 21 days; settings: dose 5-15 mg/kg, time 21.0 day
[20] = Toxicity in BALB/c nude mouse xenografted with human BxPC-3 cells assessed as necrosis in lung at 5 to 15 mg/kg, ip qd for 21 days by H and E staining based analysis; settings: in vivo, 504 h
[21] = Toxicity in BALB/c nude mouse xenografted with human BxPC-3 cells assessed as cellular edema in heart at 5 to 15 mg/kg, ip qd for 21 days by H and E staining based analysis; settings: in vivo, 504 h
[22] = Toxicity in BALB/c nude mouse xenografted with human BxPC-3 cells assessed as tissue fibrosis in liver at 5 to 15 mg/kg, ip qd for 21 days by H and E staining based analysis; settings: in vivo, 504 h
[23] = Toxicity in BALB/c nude mouse xenografted with human BxPC-3 cells assessed as cellular edema in spleen at 5 to 15 mg/kg, ip qd for 21 days by H and E staining based analysis; settings: in vivo, 504 h
[24] = Toxicity in BALB/c nude mouse xenografted with human BxPC-3 cells assessed as inflammatory infiltration in liver at 5 to 15 mg/kg, ip qd for 21 days by H and E staining based analysis; settings: in vivo, 504 h
[25] = Toxicity in BALB/c nude mouse xenografted with human BxPC-3 cells assessed as inflammatory infiltration in kidneys at 5 to 15 mg/kg, ip qd for 21 days by H and E staining based analysis; settings: in vivo, 504 h

Protein smoothened (Homo sapiens), sequence (Q99835 whole entry): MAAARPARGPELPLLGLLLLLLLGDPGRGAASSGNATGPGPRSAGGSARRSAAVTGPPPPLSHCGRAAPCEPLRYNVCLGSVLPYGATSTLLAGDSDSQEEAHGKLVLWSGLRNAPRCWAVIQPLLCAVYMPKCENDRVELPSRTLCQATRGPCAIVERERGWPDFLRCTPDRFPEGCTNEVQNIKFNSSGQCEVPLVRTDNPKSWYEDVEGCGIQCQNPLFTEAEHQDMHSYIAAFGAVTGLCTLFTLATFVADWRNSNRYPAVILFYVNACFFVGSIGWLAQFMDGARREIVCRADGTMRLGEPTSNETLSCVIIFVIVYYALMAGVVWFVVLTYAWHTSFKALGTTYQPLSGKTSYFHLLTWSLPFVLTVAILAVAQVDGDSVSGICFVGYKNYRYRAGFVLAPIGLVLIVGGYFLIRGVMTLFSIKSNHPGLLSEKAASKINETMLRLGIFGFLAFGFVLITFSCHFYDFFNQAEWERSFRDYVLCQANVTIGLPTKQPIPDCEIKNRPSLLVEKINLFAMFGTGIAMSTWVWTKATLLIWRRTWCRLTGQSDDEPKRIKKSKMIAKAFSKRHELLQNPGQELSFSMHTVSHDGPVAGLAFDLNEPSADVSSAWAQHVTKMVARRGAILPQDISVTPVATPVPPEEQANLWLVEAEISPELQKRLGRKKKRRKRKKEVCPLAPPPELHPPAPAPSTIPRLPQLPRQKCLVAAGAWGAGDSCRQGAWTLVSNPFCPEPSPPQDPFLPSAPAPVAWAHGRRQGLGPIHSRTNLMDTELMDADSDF

IC50 [2]: 3.57 µM
SMILES: CN(C)Cc1ccc(NC(=O)c2ccc(Nc3nccc(-c4cccnc4)n3)cc2)cc1
Activity [1]: Dose-dependent-effect; Exhibited Fluorescence Quenching Activity Similar To Compound 1 | inhibition [3]: Dose-dependent-effect | inhibition [4]: Dose-dependent-effect | inhibition [5]: Dose-dependent-effect | viability at 2.5 µM [6]: 90.7% | Activity [7]: 2.16% | Activity [8]: 2.56% | Activity [9]: 2.71% | Activity [10]: 2.65% | Activity [11]: 12.3% | Activity [12]: 24% | Activity [13]: 2.32% | Activity [14]: 8.15% | Activity [15]: 10.5% | Activity [16]: 83.9% | Activity [17]: 92.9% | inhibition [18]: Active | inhibition [19]: Active | Activity [20]: Non-toxic | Activity [21]: Non-toxic | Activity [22]: Non-toxic | Activity [23]: Non-toxic | Activity [24]: Non-toxic | Activity [25]: Non-toxic

— ChEMBL document CHEMBL6092204, “Synthesis of pyridyl pyrimidine hedgehog signaling pathway inhibitors and their antitumor activity in human pancreatic cancer” (Eur J Med Chem, 2024)
